ChEMBL document CHEMBL1124839, “5-Hydroxytryptamine (5-HT3) receptor antagonists. 3. Ortho-substituted phenylureas” (J Med Chem, 1990)

Biological target: Serotonin 3 (5-HT3) receptor (Rattus norvegicus) (UniProt P35563+Q9JJ16)
Test: In vivo 5-hydroxytryptamine 3 receptor (5-HT 3 receptor) antagonistic activity expressed as ability to inhibit Bezold-Jarich reflex evoked by 5-HT in rats
Assay type: functional, organism-based
Summary of the method: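 Male rats (260-290 g) anesthetized with urethane (1.25 g/kg ip), with blood pressure and heart rate recorded. A submaximal 5-HT dose (6 µg/kg iv) was given repeatedly, and the heart-rate change was quantified. Compound was given iv before 5-HT. ID50 is the dose reducing the 5-HT-evoked response to 50% of the control response.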

Row | Structure (SMILES) | ID50 [µg/kg]
1 | COc1ccc(C)cc1NC(=O)NC1CC2CCC(C1)N2C (configuration not stated) | > 10
2 | COCc1ccccc1NC(=O)NC1CC2CCC(C1)N2C (configuration not stated) | 13.4
3 | CN1C2CCC1CC(NC(=O)Nc1ccccc1S(=O)(=O)N(C)C)C2 (configuration not stated) | 2.2
4 | COc1ccc(O)cc1NC(=O)NC1CC2CCC(C1)N2C (configuration not stated) | > 10
5 | COc1ccccc1NC(=O)NC1CC2CCCC(C1)N2C (stereo in doubt; 11c) | > 100
6 | COc1ccccc1NC(=O)NC1CC2CCC(C1)N2C (configuration not stated) | 2.5
7 | COc1cc(F)ccc1NC(=O)NC1CC2CCC(C1)N2C (configuration not stated) | > 10
8 | CN(C)C(=O)c1ccccc1NC(=O)NC1CC2CCC(C1)N2C (configuration not stated) | > 10
9 | COc1ccccc1NC(=O)OC1CC2CCC(C1)N2C (configuration not stated) | 2.4
10 | CN1C2CCC1CC(NC(=O)Nc1ccccc1Oc1ccccc1)C2 (configuration not stated) | 5.4
11 | CCOC(=O)c1ccccc1NC(=O)NC1CC2CCC(C1)N2C (configuration not stated) | 5.2
12 | CSc1ccccc1NC(=O)NC1CC2CCC(C1)N2C (configuration not stated) | 12.7
13 | CN1C2CCC1CC(NC(=O)Nc1ccccc1OC(C)(C)C)C2 (configuration not stated) | > 10
14 | CC(C)Oc1ccccc1NC(=O)NC1CC2CCC(C1)N2C (configuration not stated) | 4.2
15 | CCCOc1ccccc1NC(=O)NC1CC2CCC(C1)N2C (configuration not stated) | 9.8
16 | COc1ccc([N+](=O)[O-])cc1NC(=O)NC1CC2CCC(C1)N2C (configuration not stated) | > 10
17 | CCC(C)Oc1ccccc1NC(=O)NC1CC2CCC(C1)N2C (configuration not stated) | 2.7
18 | COc1ccc(OC)c(NC(=O)NC2CC3CCC(C2)N3C)c1 (configuration not stated) | > 10
19 | CCCCOc1ccccc1NC(=O)NC1CC2CCC(C1)N2C (configuration not stated) | 8.3
20 | COc1ccc(NC(=O)NC2CC3CCC(C2)N3C)c(OC)c1 (configuration not stated) | > 10
21 | CN1C2CCC1CC(NC(=O)Nc1ccccc1O)C2 (configuration not stated) | 11.6
22 | COc1ccc(F)cc1NC(=O)NC1CC2CCC(C1)N2C (configuration not stated) | 7
23 | COc1ccccc1NC(=O)NC1CC2CCCC(C1)N2C (stereo in doubt; 6c) | 7.5
24 | C=CCOc1ccccc1NC(=O)NC1CC2CCC(C1)N2C (configuration not stated) | 2.6
25 | CN1C2CCC1CC(NC(=O)Nc1ccccc1OCc1ccccc1)C2 (configuration not stated) | 5.2
26 | CCOc1ccccc1NC(=O)NC1CC2CCC(C1)N2C (configuration not stated) | 3.1
27 | COC(=O)c1ccccc1NC(=O)NC1CC2CCC(C1)N2C (configuration not stated) | 2.1
